Data set [1] deals with 72 kDa type IV collagenase (Homo sapiens, UniProt P08253). Kind of data set: Inhibition of human full length MMP2 using Mca-Pro-Leu-Gly-Leu-Dpa(Dnp)-Ala-Arg-NH2 as substrate measured up to 120 mins by fluorescence assay. A digest of the protocol:
(§1)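 Recombinant full-length human enzyme activated with APMA, used at 0.1 nM final in 50 mM Tris/HCl pH 7.5, 10 mM CaCl2, 150 mM NaCl, 0.05% Brij-35. Inhibitor added from DMSO (e.g., 1 nM to 30 μM). Activity read as initial slope of fluorescence rise from cleavage of an internally quenched fluorogenic substrate; IC50 derived.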

The target of data set [2] is Matrix metalloproteinase-9 (Homo sapiens, UniProt P14780). Kind of data set: Inhibition of human full length MMP9 using Mca-Pro-Leu-Gly-Leu-Dpa(Dnp)-Ala-Arg-NH2 as substrate measured up to 120 mins by fluorescence assay. A digest of the protocol:
as §1

Data set [3] addresses T1, Interstitial collagenase (Homo sapiens, UniProt P03956).
T1 sequence (P03956 whole entry): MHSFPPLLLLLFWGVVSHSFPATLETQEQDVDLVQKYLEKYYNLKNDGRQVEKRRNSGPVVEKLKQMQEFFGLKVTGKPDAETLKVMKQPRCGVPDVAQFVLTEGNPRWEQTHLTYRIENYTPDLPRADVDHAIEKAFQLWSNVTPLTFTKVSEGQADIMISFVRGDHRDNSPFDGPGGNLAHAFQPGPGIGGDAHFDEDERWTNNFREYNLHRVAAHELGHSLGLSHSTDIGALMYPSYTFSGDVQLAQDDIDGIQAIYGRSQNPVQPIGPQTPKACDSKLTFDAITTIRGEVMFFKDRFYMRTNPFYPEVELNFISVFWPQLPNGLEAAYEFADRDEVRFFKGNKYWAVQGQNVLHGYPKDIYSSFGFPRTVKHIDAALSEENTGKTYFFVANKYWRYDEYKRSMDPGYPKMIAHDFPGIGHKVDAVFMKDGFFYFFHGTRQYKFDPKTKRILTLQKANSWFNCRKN
Nature of the data set: Inhibition of MMP1 (unknown origin).

Data set [4] has as its system Bone. Kind of data set: Drug uptake in C57BL/6 mouse bone at 5.3 MBq, iv by PET/CT imaging. The conditions noted are these: in vivo. The format is ADME, organism-based, Bone element. A digest of the protocol:
(§2)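 Single C57BL/6 mouse, 5.3 MBq 18F-tracer via tail vein, isoflurane 2−3% in oxygen/air, body kept at 37 °C. Small-animal PET/CT, two-bed static acquisition: anterior 8−22 min, posterior 23−38 min post-injection; images averaged 8−38 min.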

Data set [5] in a line: Drug excretion in C57BL/6 mouse urine at 650 MBq/mL after 15 to 60 mins by UPLC analysis. The format is ADME, tissue-based. The conditions noted are these: in the assay text read “after 60 mins” for “after 15 to 60 mins”, read-out: Drug excretion. The method, boiled down:
(§3)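 C57BL/6 mice given 150 μL of 650 MBq/mL (17.5 mCi/mL) 18F-labelled tracer each; killed by decapitation at 15, 30 and 60 min post-injection. Blood and urine collected, proteins precipitated with twice the volume of ice-cold acetonitrile, centrifuged; supernatants analysed by radio-UPLC for intact tracer versus metabolites.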

The test system of data set [6] is Plasma. Nature of the data set: Metabolic stability in rat plasma at 60 Mbq up to 2 hrs by UPLC analysis. The data set is classed as ADME, cell-free. A digest of the protocol: (§4)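 About 60 MBq formulated 18F-tracer (5% ethanol in PBS) added to ~0.5 mL plasma, split into six aliquots. Zero-time sample quenched immediately with methanol; others incubated at 37 °C with shaking and quenched with ice-cold methanol at 5, 30, 60, 90, 120 min. Proteins removed by centrifugation at 10000g, 10 min; supernatants analysed by UPLC.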

Data set [7] in a line: Drug uptake in C57BL/6 mouse urinary bladder at 5.3 MBq, iv by PET/CT imaging. The format is ADME, organism-based. The conditions noted are these: in vivo. A digest of the protocol: as §2
Data set [8] relates to Blood. Nature of the data set: Drug metabolism in C57BL/6 mouse blood assessed as compound remaining at 650 MBq/mL after 15 to 60 mins by UPLC analysis. The format is ADME, tissue-based. A digest of the protocol:
as §3

Data set [9] has as its system Plasma. Nature of the data set: Metabolic stability in human plasma at 60 Mbq up to 2 hrs by UPLC analysis. The format is ADME, cell-free. A digest of the protocol: as §4

This note sets out measurements from ChEMBL document CHEMBL2385031, “Design, synthesis, and initial evaluation of a high affinity positron emission tomography probe for imaging matrix metalloproteinases 2 and 9” (J Med Chem, 2013).

Chain of 72 kDa type IV collagenase (P08253 whole entry): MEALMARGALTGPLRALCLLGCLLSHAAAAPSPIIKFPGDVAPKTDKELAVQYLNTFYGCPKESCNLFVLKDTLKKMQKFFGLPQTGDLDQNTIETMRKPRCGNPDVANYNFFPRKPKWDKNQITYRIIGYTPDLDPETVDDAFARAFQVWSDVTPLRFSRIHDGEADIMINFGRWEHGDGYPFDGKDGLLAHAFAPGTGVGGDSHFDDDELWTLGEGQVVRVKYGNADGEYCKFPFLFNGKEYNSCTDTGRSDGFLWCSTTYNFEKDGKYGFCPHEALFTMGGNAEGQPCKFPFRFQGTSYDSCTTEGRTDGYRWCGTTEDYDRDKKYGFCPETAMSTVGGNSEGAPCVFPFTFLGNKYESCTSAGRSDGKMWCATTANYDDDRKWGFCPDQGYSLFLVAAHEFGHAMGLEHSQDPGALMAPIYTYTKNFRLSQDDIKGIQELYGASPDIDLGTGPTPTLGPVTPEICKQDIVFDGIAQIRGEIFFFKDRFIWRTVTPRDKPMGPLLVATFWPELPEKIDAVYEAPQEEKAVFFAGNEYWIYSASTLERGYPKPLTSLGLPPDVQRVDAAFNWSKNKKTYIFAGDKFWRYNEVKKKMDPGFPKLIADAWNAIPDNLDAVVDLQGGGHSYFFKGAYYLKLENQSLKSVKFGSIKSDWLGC
Chain of Matrix metalloproteinase-9 (P14780 whole entry): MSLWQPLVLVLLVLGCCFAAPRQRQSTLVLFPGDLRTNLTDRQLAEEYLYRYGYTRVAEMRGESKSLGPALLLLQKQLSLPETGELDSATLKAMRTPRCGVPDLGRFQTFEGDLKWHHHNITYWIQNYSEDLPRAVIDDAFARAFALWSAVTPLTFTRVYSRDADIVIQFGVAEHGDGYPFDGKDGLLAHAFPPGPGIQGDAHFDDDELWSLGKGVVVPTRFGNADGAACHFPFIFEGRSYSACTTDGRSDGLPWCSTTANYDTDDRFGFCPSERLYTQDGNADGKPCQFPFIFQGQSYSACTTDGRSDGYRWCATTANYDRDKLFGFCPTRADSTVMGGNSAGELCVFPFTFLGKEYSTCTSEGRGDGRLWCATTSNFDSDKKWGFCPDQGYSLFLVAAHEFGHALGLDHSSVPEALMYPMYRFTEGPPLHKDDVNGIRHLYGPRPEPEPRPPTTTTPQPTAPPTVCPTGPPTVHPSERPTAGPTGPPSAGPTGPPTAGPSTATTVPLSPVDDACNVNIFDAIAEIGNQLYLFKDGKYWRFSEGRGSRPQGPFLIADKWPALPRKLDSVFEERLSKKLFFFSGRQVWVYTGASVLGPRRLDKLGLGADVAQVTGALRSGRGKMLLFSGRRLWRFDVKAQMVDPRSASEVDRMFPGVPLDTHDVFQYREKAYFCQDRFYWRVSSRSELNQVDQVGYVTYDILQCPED

In the case of `COc1ccc(Oc2ccc(S(=O)(=O)N[C@H](Cc3c[nH]c4ccccc34)C(=O)O)cc2)cc1`, the IC50 was 3.6 nM in data set [1] and 100 nM in data set [2].

In the case of `COc1ccc(C(=O)Nc2ccc(S(=O)(=O)N[C@H](Cc3c[nH]c4ccccc34)C(=O)O)cc2)cc1`, the IC50 in data set [1] was below 1 nM; in data set [2] it was 11 nM.

On to `O=C(Nc1ccc(S(=O)(=O)N[C@H](Cc2c[nH]c3ccccc23)C(=O)O)cc1)c1ccnc(F)c1`, for which the IC50 in data set [1] was 14 nM; in data set [2], 78 nM.

In the case of `O=C(Nc1ccc(S(=O)(=O)N[C@H](Cc2c[nH]c3ccccc23)C(=O)O)cc1)c1ccc(F)cc1`, the IC50 in data set [1] was 1.8 nM; in data set [2], 7 nM; in [3], above 1000 nM.

Consider `O=C(O)[C@@H](Cc1c[nH]c2ccccc12)NS(=O)(=O)c1ccc(-c2ccc(Cl)cc2)cc1`, for which the IC50 in data set [1] worked out at 5.8 nM; in data set [2] it was 230 nM.

With `O=C(Nc1ccc(S(=O)(=O)N[C@H](Cc2c[nH]c3ccccc23)C(=O)O)cc1)c1ccc(I)cc1`, the IC50 was below 1 nM in [1] and 1.1 nM in data set [2].

On to `O=C(Nc1ccc(S(=O)(=O)N[C@H](Cc2c[nH]c3ccccc23)C(=O)O)cc1)c1ccc(F)nc1`, for which the IC50 was 7 nM in data set [1], 17 nM in [2] and above 1000 nM in [3].

Take `O=C(Nc1ccc(S(=O)(=O)N[C@H](Cc2c[nH]c3ccccc23)C(=O)O)cc1)c1ccc(OC(F)(F)F)cc1`: the IC50 in [1] came to 4.8 nM; in data set [2], 21 nM.

For the compound `COc1ccc(-c2ccc(S(=O)(=O)N[C@H](Cc3c[nH]c4ccccc34)C(=O)O)cc2)cc1`, the IC50 was found to be 4.8 nM in data set [1] and 28 nM in [2].

For `CC(C)COc1ccc(C(=O)Nc2ccc(S(=O)(=O)N[C@H](Cc3c[nH]c4ccccc34)C(=O)O)cc2)cc1`, the results for the IC50 in [1] and in data set [2] were below 1 nM and 460 nM, respectively.

On to `O=C(Nc1ccc(S(=O)(=O)N[C@H](Cc2c[nH]c3ccccc23)C(=O)O)cc1)c1ccc([18F])cc1`, for which the Drug uptake result is “Not Active” in data set [4] and “Active” in data set [7]. Moreover, the dose excreted in [5] turned out to be 85%. Also, the Stability result in data set [6] and in data set [9] was “Stable” throughout. Also, the Drug metabolism entry in data set [8] is recorded as “Not Active”.

On to `O=C(Nc1ccc(S(=O)(=O)N[C@H](Cc2c[nH]c3ccccc23)C(=O)O)cc1)c1cccnc1F`, for which the values for the IC50 in data set [1] and in data set [2] were 141 nM and above 1000 nM, respectively.

For `O=C(Nc1ccc(S(=O)(=O)N[C@H](Cc2c[nH]c3ccccc23)C(=O)O)cc1)c1ccc(Br)cc1`, the results for the half-inhibitory concentration (IC50) in data set [1], in [2] and in data set [3] were 0.9 nM, 1 nM and above 1000 nM, respectively.

As for `CC(C)Oc1ccc(C(=O)Nc2ccc(S(=O)(=O)N[C@H](Cc3c[nH]c4ccccc34)C(=O)O)cc2)cc1`, the values for the IC50 in [1] and in [2] were below 1 nM and 97 nM, respectively.

`O=C(Nc1ccc(S(=O)(=O)N[C@H](Cc2c[nH]c3ccccc23)C(=O)O)cc1)c1cc(F)ccn1`: the IC50 in data set [1] is 5.2 nM; in [2], 38 nM.
